Measurements pooled from the literature.
Values after ≈ are worked out from the molar mass of the structure shown.
Organism: Pichia kudriavzevii
Observed: microbial growth
Strain: ATCC6258

C=C(C)[C@@H]1CC[C@]2(C)CC[C@]3(C)[C@H](CC[C@@H]4[C@@]5(C)CC[C@H](O)C(C)(C)[C@@H]5CC[C@]43C)[C@@H]12
MIC (broth dilution; 48 h): 250 µg/mL (≈ 586 µM)

CCCCCCCCCN1CCNCC1
MIC (broth dilution; 48 h): 31.3 µg/mL (≈ 147 µM)

C[C@@H]1[C@H](O)[C@@H](C)/C=C/C=C/C=C/C=C/C=C/C=C/C=C/[C@H](O[C@@H]2O[C@H](C)[C@@H](O)[C@H](N)[C@@H]2O)C[C@@H]2O[C@](O)(C[C@@H](O)C[C@@H](O)[C@H](O)CC[C@@H](O)C[C@@H](O)CC(=O)O[C@H]1C)C[C@H](O)[C@H]2C(=O)O
MIC: 1.25 µg/mL (≈ 1.35 µM)

CCCCCOc1c(OC)cc(NC(C)CCCNC(=O)C(N)Cc2ccccc2)c2nc(C(C)(C)C)ccc12 (stereo not shown)
MIC: 10 µg/mL (≈ 18.2 µM)

CC1(C)CC[C@]2(C(=O)O)CC[C@]3(C)C(=CC[C@@H]4[C@@]5(C)CC[C@H](O)C(C)(C)[C@@H]5CC[C@]43C)[C@@H]2C1
MIC (broth dilution; 48 h): 500 µg/mL (≈ 1090 µM)

OC(Cn1cncn1)(Cn1cncn1)c1ccc(F)cc1F
MIC (broth dilution): 32 µg/mL (≈ 104 µM)

CCCCCCCOc1c(OC)cc(NC(C)CCCN)c2nc(C(C)(C)C)cc(C)c12 (stereo not shown)
MIC: 5 µg/mL (≈ 11.3 µM)

OC(CNCCN1CCOCC1)(Cn1cncn1)c1ccc(F)cc1F (stereo not shown)
MIC (broth dilution; 48 h): > 31.3 µg/mL

CCCCCOc1c(OC)cc(NC(C)CCCNC(=O)C(N)CC(C)C)c2nc(C(C)(C)C)ccc12 (stereo not shown)
MIC: 10 µg/mL (≈ 19.4 µM)

CCCCCN1CCN(CC(O)(Cn2cncn2)c2ccc(F)cc2F)CC1 (stereo not shown)
MIC (broth dilution; 48 h): > 31.3 µg/mL
